In ChEMBL document CHEMBL4354812, “N-Benzyl/Aryl Substituted Tryptanthrin as Dual Inhibitors of Indoleamine 2,3-Dioxygenase and Tryptophan 2,3-Dioxygenase” (J Med Chem, 2019) one finds Activity, inhibition and Ki data, which are given here for 1 compound.

The source made the active and inactive calls. The calls are words filed in the database; no cut-off is given here.

In assay [1] the test system is Mus musculus. Description: In vivo blockade of kynurenine pathway in Kunming mouse implanted with mouse H22 cells assessed as decrease in kynurenine/tryptophan ratio in serum at 45 mg/kg, po qd for 2 weeks by HPLC analysis. The class given is functional, organism-based. A digest of the protocol: (§1)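 H22 tumor-bearing Kunming mice received oral dosing once daily in 0.5% CMC-Na for 2 weeks. Serum Trp and Kyn were measured by HPLC on a C18 column with 15 mM sodium acetate (pH 3.6) containing 4% acetonitrile, UV detection at 280 and 360 nm. Kyn/Trp ratio calculated. n = 9–10/group.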

The species entered for assay [2] is Homo sapiens. Description: Inhibition of IDO1/TDO in IFNgamma-treated human HeLa cells assessed as T cell proliferation at 500 nM measured after 2 days in presence of IL-2, anti-CD3 and IFN-gamma by CFSE dye based flow cytometry analysis (reference value: 11.7 %). More on the design: scale not given: the % may be the effect or the level left. A digest of the protocol:
(§2)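 CFSE-labelled human PBMC lymphocytes (1 × 10⁶/well) were cocultured with HeLa cells (2 × 10⁵/well), a 5:1 ratio, in 150 U/mL IL-2, 100 ng/mL anti-CD3 and 60 ng/mL IFN-γ. Compound was tested at 40 nM, 200 nM, 500 nM or 1 μM. Proliferation was read by flow cytometry after 2 days, three independent experiments.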
(In flow cytometry, cells or beads pass a laser one at a time.)

For assay [3], the system named is Mus musculus. The experiment in a line: In vivo blockade of kynurenine pathway in Kunming mouse implanted with mouse H22 cells assessed as decrease in kynurenine level in serum at 45 mg/kg, po qd for 2 weeks by HPLC analysis. The class given is functional, organism-based. A digest of the protocol: as §1
Assay [4] concerns Mus musculus. The experiment in a line: In vivo blockade of kynurenine pathway in C57BL/6 mouse implanted with mouse LLC cells assessed as decrease in kynurenine/tryptophan ratio in tumor at 45 mg/kg, po qd for 2 weeks by LC-MS analysis. The class given is functional, organism-based. A digest of the protocol:
(§3)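 LLC tumor-bearing C57BL/6 mice received oral dosing once daily in 0.5% CMC-Na for 2 weeks. Tumors were dissected and Trp and Kyn measured by LC–MS on a C18 column with acetonitrile/0.1% formic acid gradient (5–80%), positive ion mode, m/z 205 (Trp) and 209 (Kyn), metronidazole internal standard. Kyn/Trp ratio calculated. n = 4–6/group.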

Assay [5] is filed under the species Homo sapiens. The experiment in a line: Inhibition of IDO1/TDO in IFNgamma-treated human HeLa cells assessed as T cell proliferation at 1 uM measured after 2 days in presence of IL-2, anti-CD3 and IFN-gamma by CFSE dye based flow cytometry analysis (reference value: 11.7 %). Also noted: scale not given: the % may be the effect or the level left. A digest of the protocol:
as §2

The subject of assay [6] is Mus musculus. Description: In vivo blockade of kynurenine pathway in C57BL/6 mouse implanted with mouse LLC cells assessed as increase in tryptophan level in tumor at 45 mg/kg, po qd for 2 weeks by LC-MS analysis. The class given is functional, organism-based. A digest of the protocol:
as §3

The species entered for assay [7] is Homo sapiens. The experiment in a line: Inhibition of IDO1/TDO in IFNgamma-treated human HeLa cells assessed as T cell proliferation at 200 nM measured after 2 days in presence of IL-2, anti-CD3 and IFN-gamma by CFSE dye based flow cytometry analysis (reference value: 11.7 %). Also noted: scale not given: the % may be the effect or the level left. A digest of the protocol:
as §2

Assay [8] concerns Mus musculus. The experiment in a line: In vivo inhibition of IDO1/2/TDO in C57BL/6 mouse assessed as decrease in LPS-stimulated kynurenine pathway by measuring effect on kynurenine level at 60 mg/kg, ig pretreated for 24 hrs with Escherichia coli LPS followed by compound treatment measured at 1 to 30 hrs post-treatment by HPLC analysis. The class given is functional, organism-based. In outline:
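C57BL/6 mice were given ip saline or E. coli LPS 5 mg/kg. 24 h later they received ig 60 mg/kg compound or 0.5% CMC-Na. Blood was taken at 1, 6, 12, 24 and 30 h after dosing. Serum Trp and Kyn were measured by HPLC and the Kyn/Trp ratio calculated. n = 3–5 mice/group.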

The test system of another assay is Rattus norvegicus. The experiment in a line: In vivo inhibition of IDO1/2/TDO in Sprague-Dawley rat assessed as decrease in kynurenine/tryptophan ratio in lung at 30 mg/kg, ig administered as single dose by LC-MS analysis. The class given is functional, organism-based. A digest of the protocol: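 Naive SD rats received a single ig dose of 30 mg/kg in 0.5% CMC-Na, with vehicle as control. Lungs were dissected and Trp and Kyn quantified by LC–MS, with the Kyn/Trp ratio calculated. n = 3–4 rats/group.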

For assay [9], the target named is T1, Tryptophan 2,3-dioxygenase (Homo sapiens, UniProt P48775). Description: Uncompetitive inhibition of recombinant human TDO expressed in Escherichia coli BL21 (DE3) assessed as assessed as inhibition constant using varying concentration of L-tryptophan as substrate by Dixon plot analysis. In outline: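 Enzymatic assays of the kynurenine-forming reaction were run with varying L-Trp. Ki was derived by plotting [S]/V against inhibitor concentration [I], with inhibition type assigned from the graphical pattern.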
Target sequence in this assay (P48775 whole entry): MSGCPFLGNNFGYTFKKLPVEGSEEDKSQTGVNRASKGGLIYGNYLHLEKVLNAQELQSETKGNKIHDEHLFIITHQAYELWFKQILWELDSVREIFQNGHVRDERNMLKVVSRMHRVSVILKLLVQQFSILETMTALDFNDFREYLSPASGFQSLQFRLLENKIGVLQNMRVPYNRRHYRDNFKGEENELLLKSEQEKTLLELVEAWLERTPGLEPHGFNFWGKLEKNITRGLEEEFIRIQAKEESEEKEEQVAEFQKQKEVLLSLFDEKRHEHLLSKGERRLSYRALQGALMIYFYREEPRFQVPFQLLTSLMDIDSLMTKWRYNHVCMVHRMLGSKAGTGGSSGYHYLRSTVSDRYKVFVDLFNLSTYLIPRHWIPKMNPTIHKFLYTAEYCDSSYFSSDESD

The species named for assay [10] is Homo sapiens. The experiment in a line: Inhibition of IDO1/TDO in IFNgamma-treated human HeLa cells assessed as T cell proliferation at 40 nM measured after 2 days in presence of IL-2, anti-CD3 and IFN-gamma by CFSE dye based flow cytometry analysis (reference value: 11.7 %). Also noted: scale not given: the % may be the effect or the level left. A digest of the protocol:
as §2

Assay [11] concerns the target T1, Tryptophan 2,3-dioxygenase. Description: Binding affinity to human TDO assessed as change in spectral signal at 200 uM by CPMG NMR spectrometry analysis.
Target sequence in this assay (P48775 whole entry, looked up): as the sequence (P48775 whole entry) above
Assay [12] concerns the target T2, Indoleamine 2,3-dioxygenase 2 (Homo sapiens) (UniProt Q6ZQW0).
T2 sequence (whole entry): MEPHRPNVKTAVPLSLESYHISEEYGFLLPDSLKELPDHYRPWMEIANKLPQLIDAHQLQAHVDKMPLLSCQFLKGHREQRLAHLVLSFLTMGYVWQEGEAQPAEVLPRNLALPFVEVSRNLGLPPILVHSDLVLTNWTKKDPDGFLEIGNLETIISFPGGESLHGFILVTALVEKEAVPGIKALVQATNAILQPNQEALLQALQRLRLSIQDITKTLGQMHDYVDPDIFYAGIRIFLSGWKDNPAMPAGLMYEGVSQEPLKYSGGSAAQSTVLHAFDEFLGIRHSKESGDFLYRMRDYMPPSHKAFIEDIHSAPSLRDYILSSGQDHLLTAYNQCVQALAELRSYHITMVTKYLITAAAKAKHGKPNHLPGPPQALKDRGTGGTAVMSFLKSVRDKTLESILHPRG
The experiment in a line: Binding affinity to human IDO2 assessed as change in spectral signal at 200 uM by CPMG NMR spectrometry analysis.

Usually Ki stands for a dissociation constant, usually derived from enzyme kinetics or from competition with a known ligand.

For `CN1CCN(Cc2ccc3nc4n(c(=O)c3c2)-c2ccc(F)cc2C4=O)CC1`, the outcome (in the assay with Mus musculus [1]; with Mus musculus [3]; with Mus musculus [4]; in assay [11]; in [12]) was Active. Moreover, the Activity in the assay filed under Homo sapiens [2] was 51.4%; in the assay listed under Homo sapiens [5], 52.8%; in the assay filed under Homo sapiens [7] it was 39.8%; in the assay listed under Homo sapiens [10], 37.2%. The outcome in the assay on Mus musculus [6] was inactive. Moreover, the inhibition result in the assay with Mus musculus [8] was “inactive”. Moreover, the inhibition entry in the assay on Rattus norvegicus is “Active”. In addition, the Ki in [9] came out at 310 nM.
